# According to the M2OR odorant receptor database:
# Residue numbers refer to the chain shown, from its start.
# What was measured:
# Details in all cases: stereoisomer not certain
# [1] = biological target: T1, OR5AC2 (Homo sapiens) (UniProt Q9NZP5)
# T1 sequence (whole entry): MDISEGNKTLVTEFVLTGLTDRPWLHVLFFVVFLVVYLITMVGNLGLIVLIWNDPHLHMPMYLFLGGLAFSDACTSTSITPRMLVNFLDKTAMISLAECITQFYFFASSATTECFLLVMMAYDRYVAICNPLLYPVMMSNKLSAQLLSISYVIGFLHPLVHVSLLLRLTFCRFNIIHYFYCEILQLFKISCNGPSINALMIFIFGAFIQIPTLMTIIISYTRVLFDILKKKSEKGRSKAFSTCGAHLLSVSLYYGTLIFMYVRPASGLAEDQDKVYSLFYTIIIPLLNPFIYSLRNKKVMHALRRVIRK
# Procedure, shortened: (§1)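 Assay methods differ from source to source, frequently being transient luciferase assays in mammalian cell lines. For each receptor–molecule pair, the label responsive (active) applies when the original authors judged the measured signal statistically different from baseline, and non-responsive (inactive) applies otherwise.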
# [2] = biological target: T2, OR5B17 (Homo sapiens) (UniProt Q8NGF7)
# T2 sequence (whole entry): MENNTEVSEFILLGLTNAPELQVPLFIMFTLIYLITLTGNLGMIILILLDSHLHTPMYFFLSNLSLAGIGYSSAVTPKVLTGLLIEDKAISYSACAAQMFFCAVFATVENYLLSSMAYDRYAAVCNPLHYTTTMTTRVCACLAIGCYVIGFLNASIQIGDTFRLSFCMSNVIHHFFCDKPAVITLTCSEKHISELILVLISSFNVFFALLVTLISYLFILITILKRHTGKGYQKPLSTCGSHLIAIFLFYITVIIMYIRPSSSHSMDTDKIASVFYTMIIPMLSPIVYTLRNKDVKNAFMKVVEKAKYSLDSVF
# Procedure, shortened: as §1
# [3] = biological target: T3, OR56B4 (Homo sapiens) (UniProt Q8NH76)
# T3 sequence (whole entry): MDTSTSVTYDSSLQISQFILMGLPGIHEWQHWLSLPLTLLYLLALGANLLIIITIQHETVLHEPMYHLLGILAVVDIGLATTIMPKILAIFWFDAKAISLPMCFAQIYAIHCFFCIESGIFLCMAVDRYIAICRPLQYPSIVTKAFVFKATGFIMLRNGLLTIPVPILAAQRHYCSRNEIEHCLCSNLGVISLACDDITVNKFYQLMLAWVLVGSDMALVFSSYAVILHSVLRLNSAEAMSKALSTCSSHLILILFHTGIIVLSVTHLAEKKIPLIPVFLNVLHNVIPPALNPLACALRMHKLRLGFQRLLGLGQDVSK
# Procedure, shortened: as §1
# [4] = biological target: T4, OR5A1 (Homo sapiens) (UniProt Q8NGJ0)
# T4 sequence (whole entry): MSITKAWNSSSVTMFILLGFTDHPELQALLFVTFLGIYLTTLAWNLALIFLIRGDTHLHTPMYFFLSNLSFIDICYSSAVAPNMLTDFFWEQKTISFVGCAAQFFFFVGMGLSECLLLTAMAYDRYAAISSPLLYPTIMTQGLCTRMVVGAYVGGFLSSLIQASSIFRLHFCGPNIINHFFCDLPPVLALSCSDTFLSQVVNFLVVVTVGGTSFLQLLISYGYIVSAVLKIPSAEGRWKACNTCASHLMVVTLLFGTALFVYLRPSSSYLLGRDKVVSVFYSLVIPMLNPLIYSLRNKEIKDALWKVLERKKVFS
# Procedure, shortened: as §1
# [5] = tested on: T5, OR5A1 D183N
# T5 sequence (whole entry): T4 sequence (whole entry) with D183N
# Procedure, shortened: as §1
# [6] = biological target: T6, OR5A2 (Homo sapiens) (UniProt Q8NGI9)
# T6 sequence (whole entry): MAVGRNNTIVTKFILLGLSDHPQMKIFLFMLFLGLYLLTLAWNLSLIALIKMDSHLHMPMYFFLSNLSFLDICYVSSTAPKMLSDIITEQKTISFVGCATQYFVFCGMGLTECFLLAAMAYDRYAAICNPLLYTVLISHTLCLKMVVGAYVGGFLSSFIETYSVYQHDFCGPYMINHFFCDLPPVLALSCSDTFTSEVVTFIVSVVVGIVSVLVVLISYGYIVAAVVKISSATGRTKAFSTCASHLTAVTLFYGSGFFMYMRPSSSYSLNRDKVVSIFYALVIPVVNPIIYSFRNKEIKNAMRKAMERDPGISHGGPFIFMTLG
# Procedure, shortened: as §1
# [7] = biological target: T7, OR5AK2 (Homo sapiens) (UniProt Q8NH90)
# T7 sequence (whole entry): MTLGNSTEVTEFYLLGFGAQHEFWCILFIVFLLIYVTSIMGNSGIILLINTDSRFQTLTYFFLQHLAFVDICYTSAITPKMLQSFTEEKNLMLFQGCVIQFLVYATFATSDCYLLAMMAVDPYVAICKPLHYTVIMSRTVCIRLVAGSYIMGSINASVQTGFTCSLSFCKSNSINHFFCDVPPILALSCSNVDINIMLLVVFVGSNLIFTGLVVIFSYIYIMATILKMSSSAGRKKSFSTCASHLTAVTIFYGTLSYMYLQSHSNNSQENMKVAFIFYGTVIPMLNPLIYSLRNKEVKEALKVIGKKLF
# Procedure, shortened: as §1
# [8] = biological target: T8, OR5AN1 (Homo sapiens) (UniProt Q8NGI8)
# T8 sequence (whole entry): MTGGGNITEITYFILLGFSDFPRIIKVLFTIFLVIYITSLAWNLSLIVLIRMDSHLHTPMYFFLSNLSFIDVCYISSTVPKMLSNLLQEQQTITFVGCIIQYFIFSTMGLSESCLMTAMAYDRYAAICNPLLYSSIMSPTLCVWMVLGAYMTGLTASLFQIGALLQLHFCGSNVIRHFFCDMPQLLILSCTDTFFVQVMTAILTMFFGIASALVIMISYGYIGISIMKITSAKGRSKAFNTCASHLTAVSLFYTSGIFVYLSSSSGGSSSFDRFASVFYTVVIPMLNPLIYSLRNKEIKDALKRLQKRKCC
# Procedure, shortened: as §1
# [9] = biological target: T9, OR5AP2 (Homo sapiens) (UniProt Q8NGF4)
# T9 sequence (whole entry): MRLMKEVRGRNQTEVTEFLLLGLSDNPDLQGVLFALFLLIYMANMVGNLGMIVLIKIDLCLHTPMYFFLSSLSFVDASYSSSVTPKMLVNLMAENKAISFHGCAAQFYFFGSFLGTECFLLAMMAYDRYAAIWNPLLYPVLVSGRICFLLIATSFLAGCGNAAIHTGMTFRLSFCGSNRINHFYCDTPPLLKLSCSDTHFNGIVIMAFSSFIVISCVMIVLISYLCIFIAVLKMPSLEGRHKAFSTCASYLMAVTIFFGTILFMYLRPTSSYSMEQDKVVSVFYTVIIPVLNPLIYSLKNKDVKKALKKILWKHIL
# Procedure, shortened: as §1
# [10] = biological target: T10, OR5AR1 (Homo sapiens) (UniProt Q8NGP9)
# T10 sequence (whole entry): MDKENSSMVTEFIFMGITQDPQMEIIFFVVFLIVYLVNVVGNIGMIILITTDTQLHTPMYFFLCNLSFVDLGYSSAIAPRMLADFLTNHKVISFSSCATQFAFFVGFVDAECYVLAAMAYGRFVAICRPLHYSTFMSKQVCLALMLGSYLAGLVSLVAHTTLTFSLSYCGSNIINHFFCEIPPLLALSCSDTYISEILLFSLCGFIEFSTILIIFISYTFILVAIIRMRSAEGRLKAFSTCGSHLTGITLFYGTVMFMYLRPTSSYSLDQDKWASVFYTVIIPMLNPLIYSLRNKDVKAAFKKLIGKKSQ
# Procedure, shortened: as §1
# [11] = biological target: T11, OR5AS1 (Homo sapiens) (UniProt Q8N127)
# T11 sequence (whole entry): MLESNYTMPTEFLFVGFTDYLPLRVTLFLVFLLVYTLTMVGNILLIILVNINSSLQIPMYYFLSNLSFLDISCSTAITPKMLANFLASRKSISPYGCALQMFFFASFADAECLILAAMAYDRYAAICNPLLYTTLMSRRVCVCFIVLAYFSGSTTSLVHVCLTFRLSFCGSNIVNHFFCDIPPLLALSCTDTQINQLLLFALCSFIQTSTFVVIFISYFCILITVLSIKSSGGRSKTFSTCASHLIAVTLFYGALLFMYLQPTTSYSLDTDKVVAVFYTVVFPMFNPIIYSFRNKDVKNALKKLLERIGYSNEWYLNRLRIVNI
# Procedure, shortened: as §1
# [12] = biological target: T12, OR5AU1 (Homo sapiens) (UniProt Q8NGC0)
# T12 sequence (whole entry): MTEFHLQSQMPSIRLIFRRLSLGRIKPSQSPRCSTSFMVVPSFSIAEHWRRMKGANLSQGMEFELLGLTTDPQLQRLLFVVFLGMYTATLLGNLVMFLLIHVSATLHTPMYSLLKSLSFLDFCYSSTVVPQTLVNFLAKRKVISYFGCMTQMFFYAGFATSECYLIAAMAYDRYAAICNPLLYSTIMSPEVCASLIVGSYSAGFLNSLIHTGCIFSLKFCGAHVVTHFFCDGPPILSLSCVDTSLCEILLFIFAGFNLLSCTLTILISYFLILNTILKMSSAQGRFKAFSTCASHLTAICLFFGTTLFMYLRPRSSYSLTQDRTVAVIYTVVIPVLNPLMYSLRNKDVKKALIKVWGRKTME
# Procedure, shortened: as §1
# [13] = biological target: T13, OR5B12 (Homo sapiens) (UniProt Q96R08)
# T13 sequence (whole entry): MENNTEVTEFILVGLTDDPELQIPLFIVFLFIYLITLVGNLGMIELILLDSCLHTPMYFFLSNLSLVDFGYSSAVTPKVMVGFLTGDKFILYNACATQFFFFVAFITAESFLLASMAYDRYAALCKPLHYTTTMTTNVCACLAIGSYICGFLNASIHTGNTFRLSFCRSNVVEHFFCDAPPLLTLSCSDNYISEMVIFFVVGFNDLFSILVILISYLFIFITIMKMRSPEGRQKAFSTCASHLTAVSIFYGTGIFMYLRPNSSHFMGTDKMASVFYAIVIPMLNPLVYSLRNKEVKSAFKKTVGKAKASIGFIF
# Procedure, shortened: as §1
# [14] = biological target: T14, OR5B2 (Homo sapiens) (UniProt Q96R09)
# T14 sequence (whole entry): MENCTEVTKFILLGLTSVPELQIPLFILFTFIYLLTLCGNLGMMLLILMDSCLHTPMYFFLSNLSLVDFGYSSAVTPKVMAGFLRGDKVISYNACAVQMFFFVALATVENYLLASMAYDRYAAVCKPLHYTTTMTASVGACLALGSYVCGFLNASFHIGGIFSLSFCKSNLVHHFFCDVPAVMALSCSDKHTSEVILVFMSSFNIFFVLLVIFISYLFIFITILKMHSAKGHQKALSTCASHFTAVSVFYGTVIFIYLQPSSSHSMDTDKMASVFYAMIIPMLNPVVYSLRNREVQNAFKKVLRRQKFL
# Procedure, shortened: as §1
# [15] = tested on: T15, OR5B2 E6D
# T15 sequence (whole entry): T14 sequence (whole entry) with E6D
# Procedure, shortened: as §1
# [16] = biological target: T16, OR5B21 (Homo sapiens) (UniProt A6NL26)
# T16 sequence (whole entry): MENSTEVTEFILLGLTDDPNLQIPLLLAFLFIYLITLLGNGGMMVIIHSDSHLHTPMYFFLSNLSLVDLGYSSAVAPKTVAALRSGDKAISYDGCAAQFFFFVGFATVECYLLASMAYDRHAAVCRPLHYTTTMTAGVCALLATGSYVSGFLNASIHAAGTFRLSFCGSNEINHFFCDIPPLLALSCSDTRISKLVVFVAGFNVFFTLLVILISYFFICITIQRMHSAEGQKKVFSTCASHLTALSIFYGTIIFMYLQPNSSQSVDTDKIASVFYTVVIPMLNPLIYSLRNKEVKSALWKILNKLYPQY
# Procedure, shortened: as §1
# [17] = biological target: T17, OR5B3 (Homo sapiens) (UniProt Q8NH48)
# T17 sequence (whole entry): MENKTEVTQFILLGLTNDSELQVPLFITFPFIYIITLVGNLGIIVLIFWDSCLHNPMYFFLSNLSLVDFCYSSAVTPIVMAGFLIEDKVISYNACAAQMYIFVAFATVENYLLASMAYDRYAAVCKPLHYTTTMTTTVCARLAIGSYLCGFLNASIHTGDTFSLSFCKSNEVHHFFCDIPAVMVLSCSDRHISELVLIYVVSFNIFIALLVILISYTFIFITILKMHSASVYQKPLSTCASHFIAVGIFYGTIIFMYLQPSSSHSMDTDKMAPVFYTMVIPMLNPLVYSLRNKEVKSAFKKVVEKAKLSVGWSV
# Procedure, shortened: as §1
# [18] = tested on: T18, OR5B3 I198V G247A
# T18 sequence (whole entry): T17 sequence (whole entry) with I198V, G247A
# Procedure, shortened: as §1
structure (smiles),measurement,setting,value
COC1CC2CC1C1CC(C=O)CC21 (centres undefined),odorant receptor agonist call,[1],inactive
same,odorant receptor agonist call,[2],inactive
CCC(=O)C=CC1C(C)=CCCC1(C)C (centres undefined),odorant receptor agonist call,[1],inactive
same,odorant receptor agonist call,[2],inactive
CCc1ccc(CC(C)(C)C=O)cc1,odorant receptor agonist call,[1],inactive
same,odorant receptor agonist call,[2],active
CC1=C(O)C(=O)OC1C (centres undefined),odorant receptor agonist call,[3],inactive
same,odorant receptor agonist call,[4],inactive
same,odorant receptor agonist call,[5],inactive
same,odorant receptor agonist call,[6],inactive
same,odorant receptor agonist call,[1],inactive
same,odorant receptor agonist call,[7],inactive
same,odorant receptor agonist call,[8],inactive
same,odorant receptor agonist call,[9],inactive
same,odorant receptor agonist call,[10],inactive
same,odorant receptor agonist call,[11],inactive
same,odorant receptor agonist call,[12],inactive
same,odorant receptor agonist call,[13],inactive
same,odorant receptor agonist call,[2],inactive
same,odorant receptor agonist call,[14],inactive
same,odorant receptor agonist call,[15],inactive
same,odorant receptor agonist call,[16],inactive
same,odorant receptor agonist call,[17],inactive
same,odorant receptor agonist call,[18],inactive
